Measurements published in ChEMBL document CHEMBL1144868, “Modulation of P-glycoprotein-mediated multidrug resistance by flavonoid derivatives and analogues” (2003).

What was measured:
Assay type in all cases: functional, Homo sapiens
K562 [1] = assay: Rhodamine-123 accumulation in K562 cells with or without expression of PGP protein at a concentration of 1 nM
Summary of the method: (§1)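 K562R (adriamycin-resistant, Pgp-expressing) cells, kept under continuous 10^-6 M adriamycin, were washed twice and suspended at 10⁶ cells/mL in RPMI. Modulator was added for 15 min at 37 °C, then rhodamine-123 at 0.05 µg/mL final for 1 h at 37 °C. Fluorescence at […] was read by flow cytometry in arbitrary units, as the mean of at least 3 independent experiments.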

K562 [2] = assay: Rhodamine-123 accumulation in K562 cells with or without expression of PGP protein at a concentration of 0.1 uM; summary of the method: as §1
K562 [3] = assay: Rhodamine-123 accumulation in K562 cells with or without expression of PGP protein at a concentration of 1 uM; summary of the method: as §1
K562 [4] = assay: Rhodamine-123 accumulation in K562 cells with or without expression of PGP protein at a concentration of 0.01 uM; summary of the method: as §1

`O=C(c1cc(=O)c2c(O)cccc2o1)N1CCCCC1` gave a Rhodamine-123 accumulation (K562 [1]) of 43 arbitrary units, a Rhodamine-123 accumulation (K562 [2]) of 44 arbitrary units and a Rhodamine-123 accumulation (K562 [3]) of 45 arbitrary units. The Rhodamine-123 accumulation (K562 [4]) was 46 arbitrary units.
Molecule `O=C(c1cc(=O)c2c(O)cccc2o1)N1CCN(c2ccccc2)CC1` has a Rhodamine-123 accumulation (K562 [1]) of 39 arbitrary units, a Rhodamine-123 accumulation (K562 [2]) of 57 arbitrary units and a Rhodamine-123 accumulation (K562 [3]) of 82 arbitrary units. It also gave a Rhodamine-123 accumulation (K562 [4]) of 40 arbitrary units.
`O=C(c1ccccc1)N1CCN(C(=O)c2cc(=O)c3c(O)cccc3o2)CC1` showed a Rhodamine-123 accumulation (K562 [1]) of 38 arbitrary units, a Rhodamine-123 accumulation (K562 [2]) of 47 arbitrary units and a Rhodamine-123 accumulation (K562 [3]) of 42 arbitrary units. The Rhodamine-123 accumulation (K562 [4]) was 45 arbitrary units.
`CC(=O)N1CCN(C(=O)c2cc(=O)c3c(O)cccc3o2)CC1` was tested, and the Rhodamine-123 accumulation (K562 [1]) was 41 arbitrary units, the Rhodamine-123 accumulation (K562 [2]) was 37 arbitrary units and the Rhodamine-123 accumulation (K562 [3]) was 38 arbitrary units. It also gave a Rhodamine-123 accumulation (K562 [4]) of 43 arbitrary units.
For `COc1cc(OC)c2c(=O)c(-c3ccccc3)coc2c1` [5,7-DIMETHOXYISOFLAVONE], the Rhodamine-123 accumulation (K562 [1]) was 40 arbitrary units, the Rhodamine-123 accumulation (K562 [2]) was 46 arbitrary units and the Rhodamine-123 accumulation (K562 [3]) was 49 arbitrary units. It also gave a Rhodamine-123 accumulation (K562 [4]) of 54 arbitrary units.
In the case of `O=C(c1cc(=O)c2c(O)cccc2o1)N1CCN(Cc2ccccc2)CC1`, the Rhodamine-123 accumulation (K562 [1]) is reported as 45 arbitrary units, the Rhodamine-123 accumulation (K562 [2]) is reported as 95 arbitrary units and the Rhodamine-123 accumulation (K562 [3]) is reported as 136 arbitrary units. For the same molecule, the Rhodamine-123 accumulation (K562 [4]) was 72 arbitrary units.
For `CN1CCN(C(=O)c2cc(=O)c3c(O)cccc3o2)CC1`, the Rhodamine-123 accumulation (K562 [1]) was 76 arbitrary units, the Rhodamine-123 accumulation (K562 [2]) was 138 arbitrary units and the Rhodamine-123 accumulation (K562 [3]) was 207 arbitrary units. For the same molecule, the Rhodamine-123 accumulation (K562 [4]) was 134 arbitrary units.
Work on `COc1cc(OC)c2c(O)c(-c3ccccc3)cnc2c1` yielded a Rhodamine-123 accumulation (K562 [1]) of 36 arbitrary units, a Rhodamine-123 accumulation (K562 [2]) of 55 arbitrary units and a Rhodamine-123 accumulation (K562 [3]) of 82 arbitrary units. The Rhodamine-123 accumulation (K562 [4]) was 43 arbitrary units.
Molecule `O=C(c1cc(=O)c2c(O)cccc2o1)N1CCOCC1` has a Rhodamine-123 accumulation (K562 [1]) of 39 arbitrary units, a Rhodamine-123 accumulation (K562 [2]) of 44 arbitrary units and a Rhodamine-123 accumulation (K562 [3]) of 42 arbitrary units. The Rhodamine-123 accumulation (K562 [4]) was 41 arbitrary units.
With `COc1cc(OC)c2c(c1)O/C(=C\c1ccccc1)C2=O` the Rhodamine-123 accumulation (K562 [1]) was 40 arbitrary units, the Rhodamine-123 accumulation (K562 [2]) was 203 arbitrary units and the Rhodamine-123 accumulation (K562 [3]) was 249 arbitrary units. For the same molecule, the Rhodamine-123 accumulation (K562 [4]) was 178 arbitrary units.
For `C/C=C/C[C@@H](C)[C@@H](O)[C@H]1C(=O)N[C@@H](CC)C(=O)N(C)CC(=O)N(C)[C@@H](CC(C)C)C(=O)N[C@@H](C(C)C)C(=O)N(C)[C@@H](CC(C)C)C(=O)N[C@@H](C)C(=O)N[C@H](C)C(=O)N(C)[C@@H](CC(C)C)C(=O)N(C)[C@@H](CC(C)C)C(=O)N(C)[C@@H](C(C)C)C(=O)N1C` [CYCLOSPORINE], the Rhodamine-123 accumulation (K562 [1]) was 72 arbitrary units, the Rhodamine-123 accumulation (K562 [2]) was 87 arbitrary units and the Rhodamine-123 accumulation (K562 [3]) was 102 arbitrary units. The Rhodamine-123 accumulation (K562 [4]) was 80 arbitrary units.
Work on `CCN1CCN(C(=O)c2cc(=O)c3c(O)cccc3o2)CC1` yielded a Rhodamine-123 accumulation (K562 [1]) of 40 arbitrary units, a Rhodamine-123 accumulation (K562 [2]) of 47 arbitrary units and a Rhodamine-123 accumulation (K562 [3]) of 85 arbitrary units. For the same molecule, the Rhodamine-123 accumulation (K562 [4]) was 44 arbitrary units.
With `O=C(NCc1ccc(Cl)cc1)c1cc(=O)c2c(O)cccc2o1` the Rhodamine-123 accumulation (K562 [1]) was 50 arbitrary units, the Rhodamine-123 accumulation (K562 [2]) was 45 arbitrary units and the Rhodamine-123 accumulation (K562 [3]) was 46 arbitrary units. The Rhodamine-123 accumulation (K562 [4]) was 42 arbitrary units.
